High-throughput results: PubChem BioAssay, several laboratories
H9c2 TAG inh – inhibitors of triacylglycerol accumulation, primary screen, cell-based, uHTS, fluorescence, H9c2; H9c2 cells, Nile Red lipid (TAG) fluorescence; cells loaded with 200 µM oleic acid; inhibition, % at 12.5 µM; 230,000 compounds, 0.66% hits; AID 651582, 2012;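 active = pattern-corrected inhibition of lipid staining of at least 50% with the nuclear-stain viability signal not falling by more than 50%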;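 also: 0% = DMSO wells and 100% = triacsin C control wells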
AHR activator – AHR activators, primary screen, cell-based, luminescence, luciferase reporter, human. Aryl hydrocarbon receptor (Homo sapiens), P35869. activation, % at 5 µM. 320,000 compounds, 2.5% hits. AHR-responsive luciferase reporter cells. AID 2796, 2010; in the data active = activation above about 47%;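 also: 0% = vehicle wells and 100% = reference agonist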
SMARCA2 act – SMARCA2 (BRM) function activators, primary screen, cell-based, luminescence, high throughput; MG213 cells, MMTV-luciferase reporter, dexamethasone, overnight; activation, % at 9.1 µM; 370,000 compounds, 1% hits; AID 652017, 2013; in the data active = activation above about 7.8%;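 also: 0% = vehicle wells and 100% = reference activator wells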
TbMetRS inhib – T. brucei MetRS inhibitors, primary screen, biochemical, luminescence; AID 624268, 2012; methionyl-tRNA synthetase (Trypanosoma brucei brucei); 360,000 compounds, 0.4% hits; purified T. brucei MetRS, ATP depletion, Kinase-Glo luminescence; inhibition, % at 11.9 µM;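 active = inhibition above a per-plate cutoff of the control wells' mean inhibition plus 3 SD, cut at about 5.5% in these data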;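 also: 0% = DMSO wells median and 100% = median of wells with control inhibitor compound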
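Assay system: T. brucei methionyl-tRNA synthetase, purified | Medium: HEPES buffer with MgCl2, KCl, DTT, spermine, BSA, pyrophosphatase | Compound: 11.9 µM single point | Incubation: 15 min enzyme-compound preincubation, 2 h reaction, 10 min detection, 25 °C | Measured by: Kinase-Glo luciferase luminescence reporting remaining unconsumed ATP | Measure: % inhibition normalized to control-well medians | Replication: Singlicate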
Efflux pump inh – inhibitors of Candida efflux pumps in yeast, primary screen, S. cerevisiae, Nile Red, multiplex | 330,000 compounds, 0.44% hits | S. cerevisiae Candida pump triplex | inhibition, % at 10 µM;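 active = plate passing quality check with inhibition over a set limit, or well fluorescence over plate mean plus 4 SD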;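 also: Nile Red retained in pooled yeast measured as flow cytometry median fluorescence; 0% = buffer negative control and 100% = Enniatin B positive control; higher means more Nile Red kept so more efflux inhibition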
Cmpd fluor yeast – counter-screen for efflux pump inhibitors: compound fluorescence. shares compounds with Efflux pump inh. S. cerevisiae AD/pABC3, flow cytometry. fluorescence ratio to DMSO, % at 10 µM. 1,700 compounds, 4% hits;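 active = fluorescence ratio to DMSO above its plate's cutoff, the plate mean ratio plus 5 SD, cut at about 210% in these data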;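 also: unstained yeast with no Nile Red so the signal is compound autofluorescence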
CaMdr1 efflux inh – inhibitors of Candida albicans Mdr1 efflux, confirmation, flow cytometry, singleplex, Cherry Pick1 set; 1,700 compounds, 1% hits; shares compounds with Efflux pump inh; S. cerevisiae AD/CaMDR1, Nile Red efflux; inhibition, % at 10 µM; AID 588518, 2011; in the data active = inhibition above about 26%;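 also: 0% = DMSO vehicle and 100% = reference inhibitor; higher means more Nile Red retained so more efflux inhibition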
Cdr2 pump inh – inhibitors of Candida albicans Cdr2 efflux pump, confirmation, S. cerevisiae AD/CaCDR2, flow cytometry, cherry pick 1, singleplex. shares compounds with Efflux pump inh. Nile Red retention. Nile Red retention ratio vs DMSO, % at 10 µM. 1,700 compounds, 4% hits. AID 588520, 2011; in the data active = Nile Red retention ratio vs DMSO above about 190%;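 also: higher ratio means more blocking of Cdr2 efflux of the dye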
Cdr1 pump inh – inhibitors of Candida albicans Cdr1 efflux pump, confirmation, S. cerevisiae AD/CaCDR1, flow cytometry, cherry pick 1, singleplex | shares compounds with Efflux pump inh | Nile Red efflux | inhibition, % at 10 µM | 1,700 compounds, 1% hits;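 active = inhibition above the screen-wide mean plus twice its standard deviation, cut at about 32% in these data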
Starred values were filed as active, the others as inactive; · = no result shown. Hits are enriched below; roughly 4.1% of the tested compounds scored in any of these assays.

SMILES	H9c2 TAG inh	AHR activator	SMARCA2 act	TbMetRS inhib	Efflux pump inh	Cmpd fluor yeast	CaMdr1 efflux inh	Cdr2 pump inh	Cdr1 pump inh
CC(C)(C)C1CCC(OC(=O)C[N+]2(C)CCCC2)CC1 (stereo unspecified)	12	-1	-1	0	0.5*	100	0	260*	0
Cc1ccc2c(c1)N(CCCC(=O)NCc1ccc(F)cc1)C(=O)CO2	·	·	-4	·	·	·	·	·	·
O/N=C/c1ccc(-c2cc(Cl)ccc2Cl)o1	·	2	1	2	11*	84	0	95	0
CC1Oc2ccccc2N(CC(=O)c2ccc(F)cc2)C1=O (stereo unspecified)	2	1	-1	-1	1.1*	100	0	100	0
CCN(CC)c1ccc(N=Cc2ccccc2[N+](=O)[O-])cc1	·	16	-4	-1	0	·	·	·	·
O=C(N/N=C/c1cccc(F)c1)c1c(O)c2c([nH]c1=O)CCCC2	·	10	0	-1	8.9*	84	0	100	0
CC1Oc2ccccc2N(CC(=O)Nc2ccc3c(c2)OCCO3)C1=O (stereo unspecified)	·	0	-4	0	0	·	·	·	·
CCCN(CCC)CCNS(=O)(=O)c1ccc2c(c1)CCN2C(=O)C1CCC1	·	-1	4	-1	0	107	0	100	0
[O-]/[N+](=C\c1ccccc1)c1ccccc1	-1	3	1	0	0	·	·	·	·
O=C(Cn1ccccc1=S)c1ccc(Cl)c(Cl)c1	11	-2	-3	0	0	·	·	·	·
CCCN1CCN(CCCNC(=O)c2cc3c(=O)oc4ccc(C)cc4c3s2)CC1	·	1	0	0	0	·	·	·	·
COC(=O)[C@]12C[C@H](CC(=O)N3CCN(C(=O)c4ccco4)CC3)C(=O)N(CCC3=CCCCC3)C1=C[C@H](C1CCCC1)O[C@@H]2C	·	·	-2	·	·	·	·	·	·
CC(C)(C)C(=O)CSc1ncccn1	-1	1	-2	0	0.6*	95	0	93	0
CCOC(=O)CC[C@@H]1CC[C@]2(CCCN(C(=O)C3CCCCC3)C2)O1	·	·	-3	·	·	·	·	·	·
Cn1c(=O)c(=O)n(C)c2cc(S(=O)(=O)N3CCc4ccccc43)ccc21	-15	8	-2	0	0.8*	238	0	96	0
CC(C)CCN1C(=O)c2cccc3c(N)ccc(c23)C1=O	-52	65*	4	1	0.5*	335*	0	110	0
Cc1ccc(CNC(=O)C(=O)NCC2OCCN2S(=O)(=O)c2ccc(Br)cc2)cc1 (stereo unspecified)	18	0	-5	0	1	109	0	112	0
COc1ccc(C2CC(c3cccs3)=NN2C(=O)CSc2nc3ccccc3s2)cc1 (stereo unspecified)	·	41	-2	0	0	·	·	·	·
COc1cc2c(=O)n(Cc3ccco3)c(=O)n(CC(=O)c3cccc(Br)c3)c2cc1OC	·	10	·	·	1.0*	87	0	105	0
